DDE Tn6 FP inh: inhibitors of Tn6 peptide binding to fibrin DD(E), primary screen, biochemical, fluorescence polarization, human fibrin, Tn6 probe; inhibition, % at 8.3 µM; 370,000 tested, 0.21% active; Fibrin DD(E) TRITC-Tn6 fluorescence polarization displacement;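 active = inhibition above a per-campaign cutoff: mean of compounds within control limits plus 3 SD, cut at about 15% in these data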;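 also: 0% = median of all compound wells on the plate and 100% = blocking peptide control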
mABHD4 FP: ABHD4 inhibitors, primary screen, biochemical, fluorescence polarization, mouse. (Lyso)-N-acylphosphatidylethanolamine lipase (Mus musculus), Q8VD66. purified mABHD4, FP-Rh probe fluorescence polarization. inhibition, % at 8.92 µM. 370,000 tested, 0.54% active. AID 720543, 2013;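 active = inhibition exceeding the mean over every tested compound plus 3 SD, cut at about 30% in these data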;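 also: 0% = plate median of compound wells and 100% = S159A mutant with DMSO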
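Assay system: mouse ABHD4 enzyme, wild type / Also added: fluorescent activity-based probe FP-Rh / Doses: single nominal dose of 8.92 µM, 0.89% DMSO final / Timing: 45 min compound pre-incubation plus 60 min probe step, 25 °C / Signal: FP readout, ex 525 nm / em 598 nm / Control set: S159A mutant/DMSO as 100%, compound-well median as 0%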
HTRA1 inh: HTRA1 serine protease inhibitors, primary screen, biochemical, fluorescence polarization, HTS; inhibition, % at 5.96 µM; recombinant HTRA1, FP-rhodamine activity-based probe; Q92743; 340,000 tested, 0.5% active; in the data active = inhibition above about 36%;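 also: 0% = enzyme with DMSO and 100% = wells lacking enzyme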
TCR-CD3 inh: inhibitors of human TCR-CD3 interaction, primary screen, biochemical, fluorescence, TAMRA-labeled TCR probe; T-cell receptor (TCR); inhibition, % at 9.4 µM; 360,000 tested, 0.37% active; in the data active = inhibition above about 19%;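 also: recombinant mutant TCR 2C K166C tagged with TAMRA read by polarization; 0% = receptor in buffer alone and 100% = receptor with positive control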
Tn7 DDE FP: inhibitors of Tn7 peptide binding to fibrin DD(E), primary screen, biochemical, fluorescence polarization, human fibrin, Tn7 probe | Fibrinogen beta chain (Homo sapiens), P02675 | FP displacement of FITC-Tn7 peptide from fibrin DD(E); 0% = median of compound wells per plate | inhibition, % at 8.3 µM | 370,000 tested, 0.13% active;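 active = inhibition above the mean of compounds falling within the control limits plus 3 SD of them, cut at about 14% in these data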;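 also: 0% = plate median of compound wells and 100% = 10 µM Aha-Tn7 peptide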
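assay system = human clot-derived fibrin DD(E) complex | quantity = Fibrin-DD(E) at 2 µM final | timing = 10 min preincubation, 3 h with tracer, room temperature | signal = fluorescence polarization | measure = percent inhibition | benchmarks = high control wells with 10 µM unlabelled Aha-Tn7 peptide (full inhibition) | replicates = singlicate testing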
SIAE inh: human SIAE inhibitors, primary screen, biochemical, fluorescence polarization, FP-Rh probe, 1536-well HTS | Sialate O-acetylesterase (Homo sapiens), Q9HAT2 | SIAE FP-Rh probe binding | inhibition, % at 9.66 µM | 370,000 tested, 0.69% active | AID 1053197, 2014;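 active = inhibition above a cutoff: mean of compounds within the control limits plus 3 SD of those, cut at about 17% in these data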;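 also: 0% = plate median of compound wells and 100% = probe without SIAE protein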
Target sequence (Q9HAT2 whole entry, looked up): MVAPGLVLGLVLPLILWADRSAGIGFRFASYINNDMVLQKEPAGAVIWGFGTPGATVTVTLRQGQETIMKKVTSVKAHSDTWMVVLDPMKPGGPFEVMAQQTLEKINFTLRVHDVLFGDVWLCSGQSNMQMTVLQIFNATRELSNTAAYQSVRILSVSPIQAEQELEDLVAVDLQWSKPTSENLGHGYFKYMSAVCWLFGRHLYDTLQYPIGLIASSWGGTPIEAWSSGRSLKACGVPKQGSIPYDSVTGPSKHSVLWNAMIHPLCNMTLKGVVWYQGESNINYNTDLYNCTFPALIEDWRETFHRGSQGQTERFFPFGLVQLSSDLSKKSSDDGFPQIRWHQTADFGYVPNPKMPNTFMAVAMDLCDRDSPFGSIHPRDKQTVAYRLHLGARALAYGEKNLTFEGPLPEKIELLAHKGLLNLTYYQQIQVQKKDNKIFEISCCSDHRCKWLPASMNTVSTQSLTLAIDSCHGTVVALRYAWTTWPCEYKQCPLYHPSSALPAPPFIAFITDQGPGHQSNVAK
Tn7 DDE conf: inhibitors of Tn7 peptide binding to fibrin DD(E), confirmation, biochemical, fluorescence polarization, human fibrin, Tn7 probe; shares compounds with Tn7 DDE FP; FP displacement of TRITC-Tn7 peptide from DD(E); 0% set at plate's compound-well median; inhibition, % at 8.3 µM; 460 tested, 5% active;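 active = inhibition above the campaign cutoff, the mean of compounds within control limits plus 3 SD, cut at about 14% in these data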;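 also: 100% = median FP of high control wells holding Aha-Tn7 inhibitor peptide; displacers lower polarization since freed probe rises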
DDE Tn7 FP ctr: counter-screen for inhibitors of Tn7 peptide binding to fibrin DD(E); shares compounds with Tn7 DDE FP; TRITC-Tn7 probe displacement, fluorescence polarization; AID 720633; 460 tested, 3% active; inhibition, % at 8.3 µM;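 active = inhibition above the cutoff, the mean of compounds lying between the control bounds plus 3 SD of those compounds, cut at about 17% in these data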;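 also: 0% = median of compound sample wells and 100% = excess unlabeled Aha-Tn7 peptide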
* marks the source's active call; other numbers are inactive results; / = not tested or not shown. The list is not random: actives were taken first. Their share in the collection is about 1.8%.

SMILES	DDE Tn6 FP inh	mABHD4 FP	HTRA1 inh	TCR-CD3 inh	Tn7 DDE FP	SIAE inh	Tn7 DDE conf	DDE Tn7 FP ctr
COc1cccc(NC(=O)C(c2ccccc2)N2CCN(CC(=O)N3CCOCC3)CC2)c1 (stereo not drawn)	-2.5	-8.6	-7.7	9.8	15.0*	0.2	8.0	6.8
O=C(CSc1nc2c(cnn2-c2ccc(F)cc2)c(=O)[nH]1)N1CCCCC1	3.3	0.9	-7.6	2.6	14.6*	-0.6	0.8	0.4
CCN(CC)S(=O)(=O)c1cccc(C(=O)N/N=C2\CCCC(=O)C2)c1	7.9	0.6	4.4	-3.7	25.3*	4.7	1.4	2.5
Cc1ccc(NCc2ccccc2)cc1	7.9	0.9	4.0	8.4	3.7	6.6	/	/
O=C(OCCN1C(=O)c2cccc3c(N4CCOCC4)ccc(c23)C1=O)c1ccccc1Cl	-1.9	-10.5	-39.8	3.7	32.9*	-1.1	-2.0	-6.4
CC(C)CN1CN2Cc3cc(F)ccc3C2CS1(=O)=O (stereo not drawn)	2.9	3.2	/	/	-3.1	-1.6	/	/
COc1cccc(/C=C2\CC3(OC(=O)C4CCCC4)CCCN2C3)c1 (stereo not drawn)	-4.3	-1.8	/	/	-0.1	13.0	/	/
O=c1oc2cc(O)ccc2cc1-c1nc2ccccc2o1	-2.6	3.6	/	-3.3	38.2*	-1.0	14.4*	-5.4
c1ccc(OCCOCCOc2ccccc2)cc1	-6.3	-0.1	-7.8	-8.2	-5.1	2.6	/	/
O=C(CCl)NC(Cc1ccccc1)c1ccccc1 (stereo not drawn)	5.1	2.4	0.3	6.8	14.7*	-1.1	-5.3	-7.3
N#CC1=C2C=Cc3ccccc3N2CCCC1=O	4.6	-13.8	3.6	0.2	15.7*	-2.4	2.3	0.2
COCCn1c(COc2cccc(OC)c2)nnc1SCC(=O)NC1CCCCC1	1.5	-2.2	-5.8	1.2	18.6*	1.1	-3.4	-4.3
CN(CCCOC(=O)c1cc2ccccc2o1)C1CN(Cc2cn(Cc3ccccc3C(F)(F)F)nn2)S(=O)(=O)C1 (stereo not drawn)	-1.7	-1.2	/	/	4.6	-2.8	/	/
Cn1c(SCC(=O)N/N=C/c2ccccn2)nnc1-c1ccccc1	4.1	-5.2	1.5	-4.4	5.8	-0.7	/	/
COc1ccc(CC(=O)NCc2ccc3c(c2)cc(C)n3C)cc1OC	0.2	0.7	8.2	7.6	6.1	7.8	/	/
CCC(C)NC(=O)CCS(=O)(=O)c1ccc(Br)s1 (stereo not drawn)	-6.9	-3.9	-6.2	-5.1	-0.5	5.2	/	/
C#CCn1cc(/C=N/NC(=O)c2cc3ccccc3o2)c2ccccc21	-2.5	-3.5	-14.4	4.0	18.3*	4.8	14.4*	2.0
Cc1ccc(NC(=O)c2ccc(NCCCN3CCC(C)CC3)c([N+](=O)[O-])c2)cc1F	-5.7	-2.4	-1.1	4.9	15.3*	8.4	2.6	3.1
O=C(Nc1ccc(F)cc1F)Nc1sccc1-c1nc2ccccc2s1	-0.8	-28.1	-31.1	0.4	15.3*	-34.5	8.1	1.2
CC1(C)Oc2ccc(C(=O)NCCCN3CCCC3)cc2NC1=O	4.0	3.8	/	/	-2.3	1.1	/	/
Cc1c(C)n(CC(O)CN2CCCCC2)c2ccccc12 (stereo not drawn)	4.4	19.5	3.7	0.0	-5.8	4.2	/	/
CCCCCC[C@@H](CC)CN(C(=O)Oc1ccccc1)c1ccccc1	-1.7	-5.0	/	/	15.0*	1.2	12.8	6.9
O=C(NCc1ccc(Cl)cc1)c1ccc(Cn2cc(C(F)(F)F)ccc2=O)cc1	-2.8	-4.5	-18.6	9.1	48.7*	-1.8	26.9*	-5.6
COCc1[nH]nc2c1C(c1ccccc1)NC2=O (stereo not drawn)	-1.6	3.1	/	-2.5	9.0	0.2	/	/
COCc1cc(CN2CCCC2)c(O)c2ncccc12	1.7	9.5	18.3	3.0	-1.6	4.3	/	/
SMILES	DDE Tn6 FP inh	mABHD4 FP	HTRA1 inh	TCR-CD3 inh	Tn7 DDE FP	SIAE inh	Tn7 DDE conf	DDE Tn7 FP ctr
CN(C)c1ccc(-c2nn3c(-c4ccco4)nnc3s2)cc1	-7.2	1.9	/	/	-2.5	6.9	/	/
Cc1nn(C)c(C)c1CCC(=O)O	2.3	-4.1	3.6	-7.2	14.3*	2.4	3.4	3.9
O=C(CP(=O)(c1ccccc1)c1ccccc1)Nn1cnnc1	1.9	4.9	8.6	-1.3	16.5*	2.4	-0.5	-3.6
COc1ccc(N=Nc2ccc(N)nc2N)cc1	8.6	-2.0	15.2	3.4	-3.4	2.5	/	/
CC(C1=CCCCC1)c1cnn(C)c1 (stereo not drawn)	3.0	-2.4	/	/	-2.2	1.2	/	/
CCOC(=O)N1CCN(Cc2nc(-c3ccc(C)cc3)no2)CC1	-1.2	-3.8	-1.3	-8.7	15.6*	-5.2	16.2*	7.7
COc1c2occc2cc2ccc(=O)oc12	8.3	-3.0	-5.7	7.0	3.6	-1.6	/	/
CCOC(=O)c1sc(N(Cc2ccccc2)C(=O)COC(=O)c2ccccc2O)nc1C	-5.5	0.4	-9.2	-2.1	0.8	2.8	/	/
CCOc1cccc(-c2nnc3n2N=C(c2ccc(OC)cc2)CS3)c1	2.0	-10.2	/	/	-2.4	-8.5	/	/
CC1(c2ccc(Cl)cc2)NC(=O)N(CC(=O)N2CCc3ccccc3C2)C1=O (stereo not drawn)	2.6	-5.8	10.1	4.6	15.2*	0.3	10.6	5.3
COc1ccc(-c2nnc(SCC(=O)Nc3ccc(S(=O)(=O)Nc4cc(C)nc(C)n4)cc3)n2-c2ccc(OC)cc2)cc1	-4.6	-10.2	/	/	3.5	1.3	/	/
COc1ccc(C=Cc2ccc3ccccc3n2)c(OC)c1	7.9	15.3	-12.7	8.9	26.7*	9.2	5.7	4.8
Cc1ccccc1OCC(=O)Nc1ccncc1	3.7	-0.9	-0.7	13.3	2.9	8.7	/	/
C#CCN1CC(N(C)CCOC(=O)c2cc(C)cc(C)c2)CS1(=O)=O (stereo not drawn)	-1.2	-0.8	/	/	1.9	1.5	/	/

Screening data as filed in PubChem.
